Active and inactive are the calls of the source. The rule behind the calls is not given here.
How the values were obtained:
Type in all cases: functional
Rattus norvegicus [1] = experiment: Antihyperlipidemic activity in high-cholesterol diet fed Wistar albino rat model assessed as reduction in serum total cholesterol level at 20 mg/kg, po
Summary of the method: (§1)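 Adult male rats given high cholesterol diet (2% cholesterol, 1% cholic acid) for 14 days, dosed orally at 20 mg/kg in 0.5% CMC on days 8–14. Normal-chow and HCD vehicle controls were included, n=6 per group. After a 12 h fast on day 14, tail blood was taken under mild ether anesthesia. Serum TC, TG and HDL were measured by kit spectrophotometry, and LDL was calculated by Friedewald's formula. Values are percent change versus the HCD control.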

Rattus norvegicus [2] = experiment: Antihyperlipidemic activity in high-cholesterol diet fed Wistar albino rat model assessed as reduction in serum triglyceride level at 20 mg/kg, po; summary of the method: as §1
Rattus norvegicus [3] = experiment: Antihyperlipidemic activity in high-cholesterol diet fed Wistar albino rat model assessed as increase in serum HDL level at 20 mg/kg, po; summary of the method: as §1
Rattus norvegicus [4] = experiment: Antihyperlipidemic activity in high-cholesterol diet fed Wistar albino rat model assessed as reduction in serum LDL level at 20 mg/kg, po; summary of the method: as §1
Rattus norvegicus [5] = experiment: Antihyperlipidemic activity in high-cholesterol diet fed Wistar albino rat model assessed as ratio of LDL level to HDL level at 20 mg/kg, po
Summary of the method: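 The ratio was calculated from group mean LDL and mean HDL. It used the HCD rat model (2% cholesterol, 1% cholic acid, 14 days), oral dosing at 20 mg/kg in 0.5% CMC on days 8–14, and n=6. Serum was taken from tail blood after a 12 h fast. HDL was measured by kit and LDL was derived by Friedewald's formula.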

SMILES | Activity (Rattus norvegicus [1]) | Activity (Rattus norvegicus [2]) | Activity (Rattus norvegicus [3]) | Activity (Rattus norvegicus [4]) | Ratio (Rattus norvegicus [5])
CC(Oc1ccc2ccccc2c1)c1n[nH]c(=S)n1-c1ccccc1 (centres undefined) | inactive | inactive | 47.78% | Active | 3.75
C=CCNC(=S)NNC(=O)C(C)Oc1ccc2ccccc2c1 (centres undefined) | inactive | – | Active | – | 8.16
CCSc1nnc(C(C)Oc2ccc3ccccc3c2)n1CC (centres undefined) | inactive | inactive | Active | Active | 4.5
COc1ccc(/C=N/NC(=O)C(C)Oc2ccc3ccccc3c2)cc1 (centres undefined) | inactive | – | Active | – | 5.4
C/C(=N\NC(=O)C(C)Oc1ccc2ccccc2c1)c1ccc(Br)cc1 (centres undefined) | inactive | – | Active | – | 6.04
CC(Oc1ccc2ccccc2c1)C(=O)N1N=C(c2ccccc2)CC1(O)c1ccccc1 (centres undefined) | inactive | inactive | 49.73% | – | 3.99
CC(Oc1ccc2ccccc2c1)C(=O)N/N=C/c1ccc([N+](=O)[O-])cc1 (centres undefined) | inactive | inactive | Active | – | 4.74
CCSc1nnc(C(C)Oc2ccc3ccccc3c2)n1-c1ccccc1 (centres undefined) | 19.44% | 19.07% | 51.21% | 19.15% | 3.4
Cc1ccc(C)c(OCCCC(C)(C)C(=O)O)c1 [GEMFIBROZIL] | 4.68% | 22.23% | 25.18% | – | 4.81
CCn1c(C(C)Oc2ccc3ccccc3c2)n[nH]c1=S (centres undefined) | inactive | 20.88% | 48.25% | Active | 3.61
CC(C)=NNC(=O)C(C)Oc1ccc2ccccc2c1 (centres undefined) | inactive | – | Active | – | 6.1
CC(Oc1ccc2ccccc2c1)C(=O)NNC(=S)Nc1ccccc1 (centres undefined) | inactive | – | Active | – | 5.7
CC1=NN(C(=O)C(C)Oc2ccc3ccccc3c2)C(=O)C1 (centres undefined) | 15.89% | – | Active | 21.74% | 4.54
CC(Oc1ccc2ccccc2c1)C(=O)O (centres undefined) | – | – | Active | Active | –
COc1ccc(NC(=O)C(C)Oc2ccc3ccccc3c2)cc1 (centres undefined) | inactive | – | Active | – | 5.19
CC(Oc1ccc2ccccc2c1)c1n[nH]c(=S)o1 (centres undefined) | 16.18% | 26.78% | 55.42% | 19.58% | 3.29
CCNC(=S)NNC(=O)C(C)Oc1ccc2ccccc2c1 (centres undefined) | inactive | – | Active | – | 6.71
